{"source": "paper PMC11483317", "about": "(Heliyon, 2024)", "key": {"[1]": {"tested_on": "hBLECs of the human BBB model", "assay": "Toxicity assessment: hBLEC monolayer tightness by Lucifer yellow permeability", "assay_type": "cell-based", "procedure,_shortened": "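Integrity check run alongside transport, on PET inserts in Ringer–HEPES (pH 7.4, 37 °C). Lucifer yellow added luminally with test lipid (1 and 10 µM) or 1% DMSO as toxicity control. Abluminal sampled at 30–180 min, luminal at 180 min. Fluorescence read at ex 490/em 525 nm. Permeability divided by 1.12 cm² insert area gives Pe (cm/min), compared with untreated cells. Mean ± SD, n = 3.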"}, "[2]": {"assay": "Passage / apparent permeability across hBLEC monolayer", "assay_type": "in vitro ADME, human", "conditions": "human, pH 7.4, apparent coefficient permeability (Papp), 10 μM, 180 min after transport across hBLECs", "procedure,_shortened": "(§1)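 Test lipid at 1 or 10 µM in 500 µL Ringer–HEPES (pH 7.4) on the luminal side of hBLEC/pericyte co-culture inserts. Inserts moved to fresh 1.5 mL buffer wells at 30, 60, 120 and 180 min. Media lipids extracted by Bligh–Dyer and quantified by C18 LC-MS. %/min = quantity crossed ÷ initial luminal quantity ÷ time. Papp calculated per an earlier method. Mean ± SD, n = 3.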"}, "hBLECs [3]": {"tested_on": "hBLECs", "assay": "Passage / apparent permeability across hBLEC monolayer", "assay_type": "in vitro ADME, human", "procedure,_shortened": "as §1"}, "hBLECs [4]": {"tested_on": "hBLECs", "assay": "Intracellular accumulation in hBLECs, LC-MS", "assay_type": "in vitro ADME, human", "conditions": "180 min after incubation", "procedure,_shortened": "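Human BBB model: cord-blood CD34+-derived endothelial cells on PET inserts, co-cultured ≥6 days with brain pericytes (37 °C, 5% CO2) to give hBLECs. Test lipid at 1 or 10 µM in 500 µL Ringer–HEPES (pH 7.4), luminal side, for 180 min. Cell lipids extracted by Folch method, quantified by C18 LC-MS, and expressed as % of initial concentration. Triplicates.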"}, "brain": {"tested_on": "brain", "conditions": "20-days-old rats, tail vein perfusion 30 s; cited from earlier work"}, "[5]": {"tested_on": "brain capillary endothelial cells and astrocytes", "conditions": "cited from earlier work; for % of initial radioactivity in the abluminal medium: same bovine BBB model"}, "brain DHA": {"tested_on": "brain DHA", "conditions": "normal adult mice, dietary; cited from earlier work"}}, "note": "Entries after “also recorded” stand apart in the source; their conditions may differ."}
{"molecule": "CC/C=C\\C/C=C\\C/C=C\\C/C=C\\C/C=C\\C/C=C\\CCC(=O)O", "note": "[DHA, Docosahexaenoic acid]", "values": [{"measurement": "toxicity towards hBLECs (from LY permeability)", "setting": "[1]; 10 μM", "result": "absence of toxicity"}, {"measurement": "Papp at 180 min, 10 μM", "setting": "[2]", "result": 26, "unit": "×10⁻⁶ cm/s"}, {"measurement": "percentage of passage per min (lipids recovered in abluminal medium)", "setting": "hBLECs [3]; 10 μM, 30 min post-incubation", "result": 0.54, "unit": "%"}, {"measurement": "percentage of passage per min (lipids recovered in abluminal medium)", "setting": "hBLECs [3]; 10 μM, 120 min post-incubation", "result": 0.40, "unit": "%"}, {"measurement": "apparent coefficient permeability (Papp)", "setting": "hBLECs [3]; 10 μM, 180 min after transport across hBLECs", "result": 26.04, "unit": "×10⁻⁶ cm/s"}, {"measurement": "percentage of passage per minute (constant)", "setting": "hBLECs [3]; constant over the 180 min transport", "result": "around 0.5 % per minute"}, {"measurement": "intracellular accumulation in hBLECs", "setting": "hBLECs [4]; 1 μM", "result": "lower than the limit of detection; also recorded: under the limit of quantification"}, {"measurement": "intracellular accumulation in hBLECs", "setting": "hBLECs [4]; 10 μM", "result": "3.11 ± 1.24", "unit": "%"}, {"measurement": "recovered in the brain, % of injected radioactivity", "setting": "brain", "result": "0.3–0.4%"}, {"measurement": "% of initial radioactivity in abluminal medium", "setting": "[5]; 5 μM, incubation 240 min", "result": 5, "unit": "%"}, {"measurement": "% of initial radioactivity in the abluminal medium", "setting": "[5]", "result": 4.5, "unit": "%"}, {"measurement": "increase of levels of brain DHA", "setting": "brain DHA", "result": "did not significantly increase"}]}
{"molecule": "Lucifer Yellow", "values": [{"measurement": "BBB permeability to Lucifer yellow (control permeability)", "setting": "[1]; control cells, absence of test lipids, 180 min", "result": "0.55 ± 0.06 x 10^−3 cm min^−1"}]}
{"molecule": "CC/C=C\\C/C=C\\C/C=C\\C/C=C\\C/C=C\\C/C=C\\CCC(=O)OC(COC(C)=O)COP(=O)([O-])OCC[N+](C)(C)C", "note": "(stereo not drawn) [AceDoPC, 1-acetyl,2-docosahexaenoyl-glycerophosphocholine]", "values": [{"measurement": "% of initial radioactivity in the abluminal medium", "setting": "[5]", "result": 7.5, "unit": "%"}]}
{"molecule": "CC/C=C\\C/C=C\\C/C=C\\C/C=C\\C/C=C\\C/C=C\\CCC(=O)O[C@H](COC(=O)CCCCCCCCCCCCCCC)COP(=O)([O-])OCC[N+](C)(C)C", "note": "[PC-DHA, 1-palmitoyl,2-docosahexaenoyl-sn-glycero-3-phosphatidylcholine]", "values": [{"measurement": "% of initial radioactivity in the abluminal medium", "setting": "[5]", "result": 4, "unit": "%"}]}
